In ChEMBL document CHEMBL5724801, “EUbOPEN Chemogenomics Library - Multiplex” (2024):
Where “and” joins values, the source holds several entries; their conditions need not be identical. Identical values can stand only once.

System: U2OS
Test: Multiplex assay against U2OS
Format: toxicity, cell-based
Settings: human
Method in brief: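 Live cells were stained at seeding with Hoechst33342, BioTracker Green Microtubule Cytoskeleton Dye, MitoTracker Red and Annexin V Alexa Fluor 680, then imaged on a CQ1 microscope at 37°C and 5% CO2 after compound addition. CellPathfinder machine-learning gating split cells into Hoechst high-intensity objects or normal cells. Normal cells were split into healthy, pyknosed or fragmented nuclei, and pyknosed cells into mitotic or apoptotic. Tubulin, mitochondrial-mass and membrane-permeability phenotypes are per cents of healthy-nucleus cells.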

[1] = 12 h, 1 µM, compound concentration 1 uM
[2] = 12 h, 10 µM, compound concentration 10 uM
[3] = 24 h, 1 µM, compound concentration 1 uM
[4] = 24 h, 10 µM, compound concentration 10 uM
[5] = 48 h, 1 µM, compound concentration 1 uM
[6] = 48 h, 10 µM, compound concentration 10 uM

CN(C)CCOc1ccc(/C(=C(/CCCO)c2ccccc2)c2ccc(O)cc2)cc1
Population Apoptotic (%) [1]: 43.75% and 21.88%
Population Fragmented Nuclei (%) [1]: 1.53% and 1.8%
Population Healthy Nuclei (%) [1]: 90.31% and 79.04%
Population Hoechst High Intensity Objects (%) [1]: 0%
Population Membrane Permeable-Phenotype (%) [1]: 2.26% and 4.55%
Population Mitotic Cells (%) [1]: 56.25% and 78.12%
Population Normal (%) [1]: 100%
Population Pyknosed Nuclei (%) [1]: 8.16% and 19.16%
Population Tubulin-Different-Phenotype (%) [1]: 2.54% and 2.27%
Total Cell Count [1]: 392 and 167
Population Apoptotic (%) [2]: 30.43% and 23.08%
Population Fragmented Nuclei (%) [2]: 2.02% and 2.16%
Population Healthy Nuclei (%) [2]: 71.39% and 69.78%
Population Hoechst High Intensity Objects (%) [2]: 0%
Population Membrane Permeable-Phenotype (%) [2]: 13.77% and 36.08%
Population Mitotic Cells (%) [2]: 69.57% and 76.92%
Population Normal (%) [2]: 100%
Population Pyknosed Nuclei (%) [2]: 26.59% and 28.06%
Population Tubulin-Different-Phenotype (%) [2]: 60.73% and 38.14%
Total Cell Count [2]: 346 and 139
Population Apoptotic (%) [3]: 35.85% and 30.56%
Population Fragmented Nuclei (%) [3]: 0.75% and 3.24%
Population Healthy Nuclei (%) [3]: 89.35% and 80.09%
Population Hoechst High Intensity Objects (%) [3]: 0%
Population Membrane Permeable-Phenotype (%) [3]: 0.63% and 4.05%
Population Mitotic Cells (%) [3]: 64.15% and 69.44%
Population Normal (%) [3]: 100%
Population Pyknosed Nuclei (%) [3]: 9.91% and 16.67%
Population Tubulin-Different-Phenotype (%) [3]: 1.67% and 1.16%
Total Cell Count [3]: 535 and 216
Population Apoptotic (%) [4]: 44.63% and 34.25%
Population Fragmented Nuclei (%) [4]: 2.92% and 1.89%
Population Healthy Nuclei (%) [4]: 67.64% and 52.2%
Population Hoechst High Intensity Objects (%) [4]: 0%
Population Membrane Permeable-Phenotype (%) [4]: 12.23% and 26.51%
Population Mitotic Cells (%) [4]: 55.37% and 65.75%
Population Normal (%) [4]: 100%
Population Pyknosed Nuclei (%) [4]: 29.44% and 45.91%
Population Tubulin-Different-Phenotype (%) [4]: 51.08% and 46.99%
Total Cell Count [4]: 411 and 159
Population Apoptotic (%) [5]: 42.71% and 56.25%
Population Fragmented Nuclei (%) [5]: 2% and 2.61%
Population Healthy Nuclei (%) [5]: 87.88% and 81.7%
Population Hoechst High Intensity Objects (%) [5]: 0.11% and 0%
Population Membrane Permeable-Phenotype (%) [5]: 1.2% and 2%
Population Mitotic Cells (%) [5]: 57.29% and 43.75%
Population Normal (%) [5]: 99.89% and 100%
Population Pyknosed Nuclei (%) [5]: 10.12% and 15.69%
Population Tubulin-Different-Phenotype (%) [5]: 2.28% and 1.6%
Population Apoptotic (%) [6]: 54.89% and 66.67%
Population Fragmented Nuclei (%) [6]: 4.64% and 2.86%
Population Healthy Nuclei (%) [6]: 74.08% and 49.14%
Population Hoechst High Intensity Objects (%) [6]: 0%
Population Mitotic Cells (%) [6]: 45.11% and 33.33%
Population Normal (%) [6]: 100%
Population Pyknosed Nuclei (%) [6]: 21.28% and 48%
Population Tubulin-Different-Phenotype (%) [6]: 26.13% and 55.81%

O=C1[C@H](Cc2ccc(O)cc2)N2C(=O)CCN(C(=O)NCc3ccccc3)[C@H]2CN1Cc1cccc2ccccc12
Population Apoptotic (%) [1]: 91% and 84%
Population Fragmented Nuclei (%) [1]: 13% and 21%
Population Healthy Nuclei (%) [1]: 74% and 66%
Population Hoechst High Intensity Objects (%) [1]: 4% and 0%
Population Membrane Permeable-Phenotype (%) [1]: 4% and 5%
Population Mitochondria Different-Phenotype (%) [1]: 1% and 8%
Population Mitotic Cells (%) [1]: 8% and 15%
Population Normal (%) [1]: 96% and 99%
Population Pyknosed Nuclei (%) [1]: 12% and 11%
Population Tubulin-Different-Phenotype (%) [1]: 1% and 4%
Total Cell Count [1]: 200 and 113
Population Apoptotic (%) [2]: 60% and 72%
Population Fragmented Nuclei (%) [2]: 32% and 19%
Population Healthy Nuclei (%) [2]: 50% and 67%
Population Hoechst High Intensity Objects (%) [2]: 3% and 6%
Population Membrane Permeable-Phenotype (%) [2]: 55% and 38%
Population Mitochondria Different-Phenotype (%) [2]: 35% and 47%
Population Mitotic Cells (%) [2]: 40% and 27%
Population Normal (%) [2]: 96% and 93%
Population Pyknosed Nuclei (%) [2]: 17% and 13%
Population Tubulin-Different-Phenotype (%) [2]: 55% and 43%
Total Cell Count [2]: 207 and 88
Population Apoptotic (%) [3]: 80% and 88%
Population Fragmented Nuclei (%) [3]: 13% and 14%
Population Healthy Nuclei (%) [3]: 73% and 71%
Population Hoechst High Intensity Objects (%) [3]: 2% and 1%
Population Membrane Permeable-Phenotype (%) [3]: 4% and 7%
Population Mitochondria Different-Phenotype (%) [3]: 1% and 5%
Population Mitotic Cells (%) [3]: 19% and 11%
Population Normal (%) [3]: 97% and 98%
Population Pyknosed Nuclei (%) [3]: 13% and 14%
Population Tubulin-Different-Phenotype (%) [3]: 2% and 4%
Total Cell Count [3]: 242 and 127
Population Apoptotic (%) [4]: 65% and 85%
Population Fragmented Nuclei (%) [4]: 34% and 29%
Population Healthy Nuclei (%) [4]: 42% and 54%
Population Hoechst High Intensity Objects (%) [4]: 3% and 5%
Population Membrane Permeable-Phenotype (%) [4]: 25% and 36%
Population Mitochondria Different-Phenotype (%) [4]: 23% and 38%
Population Mitotic Cells (%) [4]: 34% and 14%
Population Normal (%) [4]: 96% and 94%
Population Pyknosed Nuclei (%) [4]: 22% and 16%
Population Tubulin-Different-Phenotype (%) [4]: 25% and 42%
Total Cell Count [4]: 214 and 91
Population Apoptotic (%) [5]: 81% and 95%
Population Fragmented Nuclei (%) [5]: 15% and 16%
Population Healthy Nuclei (%) [5]: 73% and 67%
Population Hoechst High Intensity Objects (%) [5]: 3% and 5%
Population Membrane Permeable-Phenotype (%) [5]: 2% and 3%
Population Mitochondria Different-Phenotype (%) [5]: 2% and 0%
Population Normal (%) [5]: 96% and 94%
Population Pyknosed Nuclei (%) [5]: 11% and 15%
Population Tubulin-Different-Phenotype (%) [5]: 3% and 5%
Total Cell Count [5]: 326 and 168
Population Apoptotic (%) [6]: 82% and 81%
Population Fragmented Nuclei (%) [6]: 37% and 33%
Population Healthy Nuclei (%) [6]: 43% and 46%
Population Hoechst High Intensity Objects (%) [6]: 5% and 4%
Population Membrane Permeable-Phenotype (%) [6]: 28% and 22%
Population Mitochondria Different-Phenotype (%) [6]: 16% and 20%
Population Mitotic Cells (%) [6]: 17% and 18%
Population Normal (%) [6]: 94% and 95%
Population Pyknosed Nuclei (%) [6]: 19% and 20%
Population Tubulin-Different-Phenotype (%) [6]: 19% and 18%
Total Cell Count [6]: 252 and 111
